Experimental findings from ChEMBL document CHEMBL1135785, “N-[(2-Sulfo)-9-fluorenylmethoxycarbonyl](3)-gentamicin C(1) is a long-acting prodrug derivative” (J Med Chem, 2002) are described below.

A value given as a limit tells only on which side of the number the result lay.

The term Kd denotes the free concentration of one partner at which half of the binding sites on the other are occupied at equilibrium, for simple one-to-one binding. A low value points to a tighter complex. The half-life is the time needed for the level to fall by half in the phase considered. One may read the IC50 as the concentration needed to halve the response being measured.

Data set [1] has as its target T1, Albumin (Homo sapiens, UniProt P02768). Put plainly: The compound was evaluated for pharmacokinetic parameters Serum albumin associating affinity.
Data set [2] can be described thus: Half life after i.v. administration to rat. It is filed as ADME, organism-based. The settings on record: in vivo, iv. The method in brief:
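Rats (n = 4 per group) received 1 μmol/rat intravenously in 0.2 mL PBS, pH 7.4. Tail blood was sampled at several time points. Immunoreactive gentamicin was measured by fluorescence polarization immunoassay, with each point the mean of four rats. Circulating half-life was taken from the decline phase.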

The target in data set [3] is T1, Albumin. Put plainly: Evaluated for inhibition of Serum albumin evoked PNPA hydrolysis in presence of 0.7 M of FMS. The format is functional. Summed up: (§1)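 Human serum albumin (11.4 μM) in 0.05 M HEPES, pH 6.7, was preincubated for 10 min with or without increasing concentrations of each FMS-gentamicin conjugate. PNPA was then added to a final 1 mM. Absorbance at 410 nm was read 60 min later, and IC50 was calculated for inhibition of HSA-evoked PNPA hydrolysis.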

The target of data set [4] is T1, Albumin. Put plainly: The compound was evaluated for albumin associating affinity along with 1.3 M of FMS. Summed up:
(§2)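 Albumin affinity was inferred from the PNPA esterase assay. HSA (11.4 μM, 0.05 M HEPES, pH 6.7) was preincubated 10 min with graded conjugate concentrations, then given 1 mM PNPA (final). A410 was read at 60 min. The resulting IC50 values were converted to Kd estimates.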

Data set [5] concerns Escherichia coli. Put plainly: Potency for its ability to inhibit replication of Escherichia coli. The format is functional. The method in brief:
(§3)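 Antibacterial potency was measured as inhibition of Escherichia coli replication, expressed as half-maximal inhibitory concentration and as percent of native gentamicin activity.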

The target of data set [6] is T1, Albumin. Put plainly: Evaluated for inhibition of Serum albumin evoked PNPA hydrolysis in presence of 3.0 M of FMS. It is filed as functional. Summed up: as §1
Data set [7] can be described thus: Half life for hydrolysis of the compound. The format is ADME. Summed up: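 Conjugate was incubated in 0.1 M NaHCO3, pH 8.5, at 37 °C. Aliquots were withdrawn over time and assayed with TNBS for the appearance of free amino groups to give the FMS hydrolysis half-life.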
Data set [8] deals with T1, Albumin. Put plainly: The compound was evaluated for albumin associating affinity along with 3.0 M of FMS. The method in brief: as §2
The target in data set [9] is T1, Albumin. Put plainly: Evaluated for inhibition of Serum albumin evoked PNPA hydrolysis in presence of 2.1 M of FMS. The format is functional. Summed up: as §1
In data set [10] the target is T1, Albumin. Put plainly: Evaluated for inhibition of Serum albumin evoked PNPA hydrolysis in presence of 1.3 M of FMS. The format is functional. The method in brief:
as §1

Data set [11] deals with Escherichia coli. Put plainly: The compound was evaluated for its ability to inhibit replication of Escherichia coli. The format is functional, organism-based. Summed up: as §3
In data set [12] the target is T1, Albumin. Put plainly: The compound was evaluated for albumin associating affinity along with 2.1 M of FMS. Summed up: as §2
Data set [13] can be described thus: The compound was evaluated for pharmacokinetic parameters HSA associating affinity. It is filed as ADME. The settings on record: human. Summed up: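 Human serum albumin (11.4 μM) in 0.05 M HEPES, pH 6.7, preincubated 10 min with or without rising conjugate concentrations. p-Nitrophenyl acetate (PNPA) then added to 1 mM final. Absorbance read at 410 nm 60 min later. IC50 calculated for inhibition of HSA-evoked PNPA hydrolysis, then converted to Kd estimates. FMS-L-serine served as internal standard.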

Data set [14] has as its target T1, Albumin. Put plainly: The compound was evaluated for albumin associating affinity 0.7 M of FMS. Summed up: as §2

T1 sequence (P02768 whole entry): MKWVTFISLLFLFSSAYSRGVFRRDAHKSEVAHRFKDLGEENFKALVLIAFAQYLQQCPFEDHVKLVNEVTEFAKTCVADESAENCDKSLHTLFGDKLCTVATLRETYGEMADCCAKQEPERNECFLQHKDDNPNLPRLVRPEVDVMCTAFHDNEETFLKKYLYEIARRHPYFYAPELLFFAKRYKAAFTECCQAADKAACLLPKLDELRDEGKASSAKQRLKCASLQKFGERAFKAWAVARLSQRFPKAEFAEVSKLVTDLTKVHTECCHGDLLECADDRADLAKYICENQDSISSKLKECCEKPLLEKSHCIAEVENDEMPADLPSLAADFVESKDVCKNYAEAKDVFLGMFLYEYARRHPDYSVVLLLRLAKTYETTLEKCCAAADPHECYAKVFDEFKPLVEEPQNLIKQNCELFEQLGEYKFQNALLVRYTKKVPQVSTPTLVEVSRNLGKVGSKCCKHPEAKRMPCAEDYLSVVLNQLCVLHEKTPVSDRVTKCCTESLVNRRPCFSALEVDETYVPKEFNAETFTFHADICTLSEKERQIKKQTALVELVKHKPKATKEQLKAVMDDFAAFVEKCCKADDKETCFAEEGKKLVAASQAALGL

Take `CNC(C)[C@H]1CCC(N)[C@@H](O[C@@H]2C(NC(=O)OCC3c4ccccc4-c4ccc(S(=O)(=O)O)cc43)C[C@@H](NC(=O)OCC3c4ccccc4-c4ccc(S(=O)(=O)O)cc43)C(O[C@H]3OC[C@](C)(O)C(NC)[C@@H]3O)[C@@H]2O)O1` (stereo partly specified): binding at Albumin [1] was put at a Kd of 9.2 µM.

In data set [2], `CNC(C)[C@H]1CCC(N)[C@@H](O[C@@H]2C(N)C[C@@H](NC(=O)OCC3c4ccccc4-c4ccc(S(=O)(=O)O)cc43)C(O[C@H]3OC[C@](C)(O)C(NC)[C@@H]3O)[C@@H]2O)O1` (stereo partly specified) gave a half-life of 1.3 h. Besides, the Kd at Albumin [1] worked out at 20 µM.

With `CNC(C)[C@H]1CCC(NC(=O)OCC2c3ccccc3-c3ccc(S(=O)(=O)O)cc32)[C@@H](O[C@@H]2C(NC(=O)OCC3c4ccccc4-c4ccc(S(=O)(=O)O)cc43)C[C@@H](NC(=O)OCC3c4ccccc4-c4ccc(S(=O)(=O)O)cc43)C(O[C@H]3OC[C@](C)(O)C(NC)[C@@H]3O)[C@@H]2O)O1` (stereo partly specified), the IC50 on Albumin [3] was found to be 80 µM; on Albumin [6], 19 µM; at Albumin [9] it was 23 µM; at Albumin [10], 43 µM; in the data set with Escherichia coli [11], 24 µM. The Kd at Albumin [4] came to 17.2 µM; on Albumin [8], 7.6 µM; on Albumin [12], 9.2 µM; at Albumin [14], 32 µM. Moreover, the Potency in the data set with Escherichia coli [5] was under 1%. For the same compound, the results for the half-life in data set [7] and in data set [2] were 8 h and 3.8 h, respectively. In addition, in data set [13], the Ka was 131000 M⁻¹.
